STAT1 blocker – inhibitors of IFN-gamma induced STAT1 signaling | inhibition, % at 5.5 µM | actives 0.35% (n = 200,000) | NIH 3T3 STAT1-luciferase reporter, luminescence;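 active means inhibition above a set limit, the mean inhibition across all tested compounds plus 3 SD, cut at about 34% in these data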;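 further: 0% = IFN-gamma with DMSO and 100% = IFN-gamma with 300 µM nifuroxazide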
APP 5'UTR act – APP 5'UTR luciferase reporter activation. SH-SY5Y APP 5'UTR luciferase reporter, luminescence; zero percent = DMSO vehicle wells. activation, % at 2 µM. actives 1% (n = 190,000). AID 1276;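 active means activation above a set limit, based on mean plus 3 SD of controls, cut at about 140% in these data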
STAT3 blocker – reduces IL-6 driven STAT3 reporter signal. U3A cells, IL-6 STAT3-luciferase reporter, luminescence; host cell line lacks STAT1. inhibition, % at 5.5 µM. actives 0.89% (n = 190,000). AID 862;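 active means inhibition above the mean inhibition across all screened compounds plus 3 SD, cut at about 44% in these data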;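 further: 0% = DMSO only wells and 100% = 100 µM nifuroxazide control wells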
STAT3 activator – activators of IL-6 induced STAT3 signaling | U3A cells, IL-6 STAT3-luciferase reporter, luminescence; 100% = signal with IL-6 EC80 alone | actives 0.91% (n = 190,000) | activation (% of control), % at 5.6 µM | AID 871;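 active means activation above the screen-wide mean of compound activation plus 3 SD, cut at about 130% in these data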;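 further: 0% = background luminescence of wells with medium and substrate only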
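Material: human U3A cells carrying STAT3-luciferase construct. Measured by: reporter luminescence signal. Timing: compound 1 h, then IL-6 6 h at 37 °C.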
NF-kB expr up – raises NF-kB expression in human neuronal cells; fold change at 12.5 µM; actives 1.6% (n = 190,000); NF-kB reporter expression; hits give high values; in the data active means fold change above about 3.3
STAT1 act – STAT1 signaling activation; activation (% of control), % at 5.5 µM; actives 2.6% (n = 200,000); NIH 3T3 STAT1-luciferase reporter, IFN-gamma, luminescence; 100% = IFN-gamma alone, no compound;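 active means activation above the screen-wide mean activation plus 3 SD, cut at about 130% in these data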;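 further: raw ratio to IFN-gamma control signal so 100% means no change and 0% no light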
Active calls of the source: *; . = no result given. Sampled rows, rich in hits. Any-hit rate of the full collection: about 5.1%.

SMILES | STAT1 blocker | APP 5'UTR act | STAT3 blocker | STAT3 activator | NF-kB expr up | STAT1 act
CCN1C(=O)/C(=C\c2ccc(-c3ccc([N+](=O)[O-])cc3OC)o2)SC1=Nc1cccc(C(=O)O)c1 | 1 | -3 | 2 | 102 | 0.97 | 96
O=C(Nc1ccon1)c1sc2cc(F)ccc2c1Cl | -35 | 34 | -19 | 119 | 2.4 | 131*
COc1cccc2sc(Nc3nnc(-c4cccs4)o3)nc12 | -43 | 71 | -80 | 172* | 1.2 | 139*
COc1ccc(-c2nnc(SCC(=O)c3cccs3)o2)cc1 | -35 | 72 | -17 | 118 | 3.7* | 134*
O=C(CSc1nnc(-c2cccc(Cl)c2)o1)Nc1ccc2c(c1)OCCO2 | -10 | 159* | 7 | 97 | 1.8 | 107
COc1ccccc1-c1cc(-c2cc(Cl)ccc2O)n[nH]1 | 0 | 24 | -15 | 117 | 1.3 | 100
CC(NC(=S)NCCN1CCOCC1)C12CC3CC(CC(C3)C1)C2 (configuration not stated) | -8 | 24 | -6 | 107 | 1.1 | 106
COc1ccc(Cl)cc1S(=O)(=O)N1CCCC1=O | 5 | 1 | 6 | 99 | 1.4 | 94
Cc1cc(NC(=O)NC(=O)c2ccc(F)cc2F)n[nH]1 | -53 | 89 | 34 | 73 | 2.5 | 149*
Cc1csc(NC(=O)c2ccccc2C(=O)O)n1 | 3 | 13 | 12 | 93 | 1.2 | 97
CCn1c(O)c(/C=C2\C=Nc3ccccc32)sc1=Nc1ccccc1 | -23 | 15 | -10 | 112 | 1.7 | 121
C=CCn1c(C(C)NC(=O)c2cccc(C)c2)n[nH]c1=S (configuration not stated) | 4 | 13 | 9 | 98 | 3.3* | 96
COC(=O)c1ccc(/C=N/Nc2nc3ccccc3[nH]2)cc1 | -41 | 57 | -4 | 103 | 1.3 | 138*
CC(C)(C)C(=O)Cn1c(=O)n(-c2ccc(F)cc2F)c(=O)c2sccc21 | 3 | 25 | 2 | 100 | 1.2 | 96
Fc1cccc(/C=N/Nc2nc3ccccc3[nH]2)c1 | -44 | 133 | 12 | 90 | 2 | 141*
CCOc1ccc(S(=O)(=O)N2CCOCC2)cc1[N+](=O)[O-] | 3 | -4 | 10 | 94 | 1 | 96
Clc1ccc(SCc2nc3ccccc3[nH]2)cc1 | -12 | 36 | 13 | 96 | 1.6 | 111
CC1CCC/C(=C\Nc2ccc(C(=O)O)cc2)C1=O (configuration not stated) | -56 | 139* | 11 | 94 | 3.8* | 149*
Cc1nnc2c(NC3CCCC3)nc3ccccc3n12 | 17 | 15 | 28 | 82 | 0.99 | 84
CCOC(=O)c1c(NC(=O)CSc2nnnn2-c2ccc(OC)cc2)sc(C)c1C | 7 | -6 | 0 | 106 | 0.97 | 93
Nc1ccc(S(=O)(=O)C(F)(F)F)cc1N | -3 | 7 | -2 | 103 | 1.1 | 102
CC(C)CC(C(=O)NC(C)(C)C)N(Cc1cccs1)C(=O)c1snc(C(N)=O)c1N (configuration not stated) | 4 | 12 | 10 | 95 | 0.89 | 98
COC(=O)CNC(=O)COC(=O)c1cc(SC)ccc1Cl | 0 | 14 | 12 | 94 | 1 | 102
O=C(NCc1cccs1)c1cc(-c2cccs2)on1 | -42 | 76 | 2 | 99 | 2.3 | 138*
Clc1ccc(OCc2nnc(-c3ccccc3Br)o2)c(Cl)c1 | -29 | 51 | 2 | 101 | 4* | 126
SMILES | STAT1 blocker | APP 5'UTR act | STAT3 blocker | STAT3 activator | NF-kB expr up | STAT1 act
Cc1ccc(Nc2nc(-c3ccc(O)c(O)c3)cs2)nc1 | -42 | -6 | 21 | 85 | 9.4* | 136*
CC(=O)C1=C(NC(=O)c2ccc(F)cc2)CC2C1C2(C)C (configuration not stated) | 6 | 10 | 15 | 91 | 1.2 | 94
COc1ccccc1NC(=O)Nc1ccc(Br)cn1 | 10 | -2 | -4 | 110 | 1.2 | 92
COc1cccc(-c2nnn(CC(C)=O)n2)c1 | -37 | 127 | -14 | 114 | 2.2 | 134*
Cc1cccc(OCC(=O)Nc2cccc(-c3nnc(-c4ccccc4)o3)c2)c1C | -32 | 15 | 18 | 89 | 1.9 | 130*
CN(C)c1ccc(NC(=O)Oc2ccccc2)cc1 | -33 | 126 | 0 | 105 | 1.5 | 130*
Cc1ccc(N=Nc2c(C)[nH]n(C(N)=S)c2=O)cc1 | -41 | 48 | -30 | 126 | 2.6 | 137*
CC(=O)Nc1c(O)nc(SCc2ccccc2C#N)[nH]c1=O | -1 | -1 | -10 | 106 | 1.2 | 101
Cc1cccc(/C(N)=N/OC(=O)c2ccc3c(c2)OCO3)c1 | -50 | 192* | 33 | 71 | 4.3* | 145*
O=C(Nc1ccc(-c2nc3ccccc3o2)cc1)c1ccc2c(c1)OCO2 | -10 | 3 | 20 | 82 | 1.1 | 109
CC(=O)C1=C(C)OC(N)=C(C#N)C1c1cc2cc(C)c(C)cc2nc1Cl (configuration not stated) | 5 | 30 | -94 | 178* | 1.1 | 96
O=C(CCC(=O)N1CCc2ccccc21)Nc1ccccc1 | -1 | 3 | -4 | 104 | 1.1 | 101
COc1ccc(C(=O)NC(=O)Nc2cc(C)ccn2)cc1 | 39* | 159* | 97* | 17 | 1.9 | 64
Fc1ccc(-n2nnc(-c3cccnc3)n2)cc1 | -51 | 24 | . | . | 2.1 | 149*
Cc1ccccc1N=CC1=C(O)c2ccccc2C1=O | 80* | 140* | 99* | 14 | 1.3 | 26
CCc1ccc(-c2cc(C(=O)N/N=C/c3c[nH]c4ccccc34)[nH]n2)cc1 | 6 | 208* | 32 | 76 | 0.63 | 94
Cc1ccc(-c2cc3cccc[n+]3cc2-c2ccc(C)cc2)cc1 | 36* | -6 | 61* | 50 | 0.9 | 68
O=C(Nc1nnc(C(F)(F)F)s1)c1ccc(Br)s1 | 42* | 31 | 46* | 65 | 1.1 | 60
NC(=O)CSCc1nc2ccccc2s1 | -1 | 20 | -42 | 135* | 1.1 | 101
COc1ccccc1NC(=O)CCN1C(=O)c2ccccc2S1(=O)=O | -6 | 9 | 10 | 93 | 1 | 104
CCCCOc1c(C(=O)Nc2ccccc2)nnn1-c1ccccc1 | -1 | -11 | 15 | 91 | . | 99
CN(C)S(=O)(=O)c1cc(NC(=O)[C@H](Cc2ccccc2)N2C(=O)c3ccccc3C2=O)ccc1Cl | -8 | 4 | -7 | 107 | 1.1 | 107
O=C1N(c2cccc(Cl)c2)C(c2ccc(Cl)cc2)N2CCCN12 (configuration not stated) | -1 | 0 | 8 | 95 | 0.87 | 101
